PG9 binder – binders of HIV-1 gp120 antibody PG9, primary screen, biochemical, TR-FRET; AID 624416, 2012; inhibition, % at 6.7 µM; actives 0.43% (n = 360,000); HIV-1 gp120 / PG9 antibody interaction; TR-FRET gp120-PG9 antibody binding; in the data active = inhibition above about 8.5%
NR1D1 modulator – modulators of Rev-erb alpha DNA binding, primary screen, biochemical, FITC-DNA, fluorescence polarization, uHTS; Nuclear receptor subfamily 1 group D member 1 (Homo sapiens), P20393; AID 1259318, 2017; Rev-erbα–FITC-DNA binding, 90 min; actives 0.79% (n = 370,000); activity, % at 10 µM;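 active = activity above about 14%, limit read from the data; passing the limit was not always enough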;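 also: 0% = DMSO wells with 35 nM protein and 100% = DMSO wells with 750 nM protein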
MIN6 prolif – inducers of MIN6 beta-cell proliferation, primary screen, ATP luminescence, uHTS; MIN6 cells proliferation, ATPlite luminescence, 48 h; cells starved in 0.2% serum; 100% = growth in 10% serum; proliferation, % at 10 µM; actives 0.29% (n = 330,000);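 active = compounds whose signal lies at least 3.5 SD above the mean of all wells on their plate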;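 also: 0% = DMSO-treated cells in low-serum medium and 100% = 10% serum control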
UCH37 inh – inhibitors of human UCH37 deubiquitinase, primary screen, biochemical, Ub-AMC cleavage, fluorescence; Ubiquitin carboxyl-terminal hydrolase isozyme L5 (Homo sapiens), Q9Y5K5; purified proteasome/UCH37; inhibition, % (concentration not given with the values); actives 0.33% (n = 330,000); AID 588478, 2011;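 active = mean inhibition over replicate wells above about 20%, limit read from the data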;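 also: 0% = compound-free wells with enzyme and 100% = wells lacking proteasome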
Target sequence (Q9Y5K5 whole entry, looked up): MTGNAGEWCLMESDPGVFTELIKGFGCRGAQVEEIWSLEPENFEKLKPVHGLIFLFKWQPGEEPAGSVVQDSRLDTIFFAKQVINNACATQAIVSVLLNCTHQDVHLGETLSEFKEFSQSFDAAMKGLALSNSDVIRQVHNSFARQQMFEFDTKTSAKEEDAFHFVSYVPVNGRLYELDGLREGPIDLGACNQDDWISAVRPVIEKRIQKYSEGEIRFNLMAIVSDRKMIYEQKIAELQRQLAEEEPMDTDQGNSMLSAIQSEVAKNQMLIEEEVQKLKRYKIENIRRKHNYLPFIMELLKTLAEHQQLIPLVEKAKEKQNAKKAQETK
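Material: Human UCH37 enzyme supplied as purified proteasome complex | Schedule: 30 min preincubation with enzyme, 25 min cleavage at room temperature | Detection: AMC fluorescence 355/460 nm | Measure: % inhibition of Ub-AMC cleavage fluorescence | Controls: Wells without proteasome as full block, compound-free enzyme plus substrate as uninhibited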
Rce1 inh – yeast Rce1p protease inhibitors, primary screen, biochemical, fluorescence, cell-free homogeneous; CAAX prenyl protease 2 (Saccharomyces cerevisiae (strain ATCC 204508 / S288c)), Q03530; calls only; actives 0.27% (n = 290,000); AID 2563, 2010; yeast membranes, quenched prenylated peptide cleavage fluorescence;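 active = fall in fluorescence gain of 50% or more versus controls, with final raw signal at or below 3038400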;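 also: plate controls were neutral control wells for no effect and wells lacking membranes for full effect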
Target sequence (Q03530 whole entry, looked up): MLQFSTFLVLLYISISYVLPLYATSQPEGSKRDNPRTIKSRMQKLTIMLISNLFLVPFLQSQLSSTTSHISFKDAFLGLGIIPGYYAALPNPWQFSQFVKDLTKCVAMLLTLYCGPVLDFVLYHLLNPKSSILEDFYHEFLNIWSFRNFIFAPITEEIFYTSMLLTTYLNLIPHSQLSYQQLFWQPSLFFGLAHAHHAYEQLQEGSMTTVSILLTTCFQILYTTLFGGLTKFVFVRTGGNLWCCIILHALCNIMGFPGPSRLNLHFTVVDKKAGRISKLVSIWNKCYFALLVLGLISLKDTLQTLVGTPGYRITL
CR mimetic SO – reduction of superoxide in aged yeast, primary screen, HTS | superoxide response (% of plate mean), % at 10 µM | AID 2690, 2010 | S. cerevisiae aged cells, superoxide DHE fluorescence; stronger effect = lower value | actives 0.18% (n = 330,000);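 active = superoxide response under a set limit, about three screen SD below normal, cut at about 65% in these data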;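 also: yeast aged for seven days with compound at 30 °C before DHE staining; 100% = average MFI of all compound-treated wells on the plate with controls excluded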
Rev-erbA confirm – modulators of Rev-erb alpha DNA binding, confirmation, biochemical, FITC-DNA, fluorescence polarization, single point | shares compounds with NR1D1 modulator | actives 61% (n = 3,000) | 90 min | activation, % at 25 µM;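 active = activation at or above a set limit, or at least 3 SD above the negative control mean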;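 also: 0% = 35 nM protein with DMSO and 100% = 750 nM protein high control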
RORg counter – modulation of RORgamma DNA binding, dose response, counter-screen for Rev-erb alpha modulator project, biochemical, fluorescence polarization, FITC-DNA | actives 8% (n = 910) | purified RORgamma protein-FITC-DNA binding | IC50, µM | shares compounds with NR1D1 modulator | AID 1259320, 2017;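 active = Compounds whose fitted half-maximal concentration for disrupting protein-DNA binding is below 10 micromolar; the record names Rev-erb in its text, so the target is in doubt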
* marks the source's active call; other numbers are inactive results. Shown are actives, neighbours in structure and some others; about 1.9% of the full set was active somewhere.

Screening O=[N+]([O-])c1ccc(OC(F)F)c(C=Nn2cnnc2)c1 returned UCH37 inh 5.
For COc1ccc(-c2c(C(F)(F)F)oc3cc(OCC(=O)Nc4ccccc4C(F)(F)F)ccc3c2=O)cc1OC the results were PG9 binder -2, NR1D1 modulator 37*, UCH37 inh 5, Rce1 inh inactive, CR mimetic SO 106 and Rev-erbA confirm 20*.
Screening N#Cc1cc2ccccc2nc1SCc1ccccn1 returned PG9 binder -1, NR1D1 modulator -4, MIN6 prolif -3, UCH37 inh -2, Rce1 inh inactive and CR mimetic SO 98.
COc1ccc(-c2noc(-c3ccc4c(c3)OCO4)n2)cc1 was read as PG9 binder 0, NR1D1 modulator 35*, MIN6 prolif -4, UCH37 inh -3, Rce1 inh inactive, CR mimetic SO 102 and Rev-erbA confirm 13.
For CC(C)c1c(C(=O)NN=C/C=C/c2ccccc2)nnn1-c1nonc1N the results were UCH37 inh 10.
For CC(=O)NC(c1ccc(F)c(F)c1)c1nc(-c2ccc(F)c(Cl)c2)cs1 (stereo not given) the results were PG9 binder 0, NR1D1 modulator 42* and Rev-erbA confirm -5.
`Cn1c(=O)c2c(nc(NN=C3CCCc4ccccc43)n2Cc2ccc(F)cc2)n(C)c1=O` gave UCH37 inh -16.
For O=C(NN=Cc1ccc(Br)o1)C1COc2ccccc2O1 (stereo not given) the results were UCH37 inh 6.
CCCCOC(=O)CSc1nc(N)c(C#N)c(-c2ccc(OC)cc2)c1C#N was read as PG9 binder -1, NR1D1 modulator 53*, MIN6 prolif 0, UCH37 inh 6, Rce1 inh inactive, CR mimetic SO 92 and Rev-erbA confirm 28*.
Screening O=C(Nc1nnc(-c2ccc(F)cc2)s1)C1CCN(S(=O)(=O)c2ccc(Cl)cc2)CC1 returned PG9 binder -1, NR1D1 modulator 121*, MIN6 prolif 0, UCH37 inh 3, Rce1 inh inactive, CR mimetic SO 104 and Rev-erbA confirm 14.
COc1cccc(-c2cc(C(F)(F)F)n3ncc(C(=O)NCC4CCCO4)c3n2)c1 (stereo not given) was read as PG9 binder 0, NR1D1 modulator 11, MIN6 prolif 3, UCH37 inh -37, Rce1 inh inactive and CR mimetic SO 129.
Screening CN(C)c1ccc(/C=C(\C#N)C(=O)OCC(=O)N(C)C2CCS(=O)(=O)C2)cc1 (stereo not given) returned PG9 binder -7, NR1D1 modulator 20*, MIN6 prolif -2, UCH37 inh 19, CR mimetic SO 81 and Rev-erbA confirm 16*.
O=C(NN=Cc1c(F)cccc1Cl)c1ccc(Cn2cc(Br)cn2)o1 was read as UCH37 inh 0.
Screening C=CCc1cccc(C=NNC(=O)CNc2ccccc2OC)c1O returned UCH37 inh -1.
For CCOC(=O)N1CCN(c2c(-c3ccccc3)c3cc(Cl)ccc3[nH]c2=O)CC1 the results were PG9 binder 1, NR1D1 modulator 33*, MIN6 prolif -6, UCH37 inh -50, Rce1 inh inactive, CR mimetic SO 85 and Rev-erbA confirm -1.
Screening O=C(Nc1cccnc1)c1ccc(F)c(S(=O)(=O)N2CCOCC2)c1 returned PG9 binder -2, NR1D1 modulator 0, MIN6 prolif -1, UCH37 inh 0, Rce1 inh inactive and CR mimetic SO 92.
O=C(CN1C(=O)S/C(=C\c2cccs2)C1=O)Nc1ccc(C(=O)O)c(O)c1 was read as PG9 binder -2, NR1D1 modulator 6, UCH37 inh 13, Rce1 inh inactive and CR mimetic SO 109.
CCCc1nc2sc3c(=O)[nH]cnc3c2c2c1CCCC2 was read as PG9 binder 2, NR1D1 modulator 19, MIN6 prolif 1, UCH37 inh -11, Rce1 inh inactive and CR mimetic SO 116.
C=C(C)CSc1nc(N)c2c(C)c(C)sc2n1 was read as PG9 binder 1, NR1D1 modulator 26*, MIN6 prolif -1, UCH37 inh 4, Rce1 inh inactive, CR mimetic SO 103 and Rev-erbA confirm 26*.
Screening COc1cc(/C=N/NC(=O)c2c(C)nc3ccc(Cl)cn23)cc(OC)c1OC returned PG9 binder 1, NR1D1 modulator 50*, MIN6 prolif -3, Rce1 inh inactive, CR mimetic SO 104, Rev-erbA confirm 47* and RORg counter >40.
For CCNC(=S)NN=Cc1c(C)nn(-c2cccc(Cl)c2)c1Cl the results were UCH37 inh 1.
O=C(Nc1nnc(-c2ccccc2F)s1)C1CCN(S(=O)(=O)c2ccc(Cl)cc2)CC1 was read as PG9 binder -2, NR1D1 modulator 33*, MIN6 prolif 0, UCH37 inh 1, Rce1 inh inactive, CR mimetic SO 110 and Rev-erbA confirm 7.
Screening CC1(Cc2ccccc2C#N)C(=O)Nc2ccc(OC(F)(F)F)cc21 (stereo not given) returned PG9 binder -1, NR1D1 modulator 28* and Rev-erbA confirm 26*.
Screening CS(=O)(=O)Nc1ccc(-c2ccc(/C=C3\SC(N)=NC3=O)o2)cc1 returned PG9 binder -12, NR1D1 modulator 44*, MIN6 prolif 4, UCH37 inh 1, Rce1 inh inactive, CR mimetic SO 105, Rev-erbA confirm 33* and RORg counter >40.
For CCc1ccc2n(-c3ccc(OC)cc3)c([S-])c(C(=O)Nc3cc(C)cc(C)c3)[n+]2c1 the results were PG9 binder 2, NR1D1 modulator 90*, MIN6 prolif -4, UCH37 inh -11, Rce1 inh inactive, CR mimetic SO 95, Rev-erbA confirm 113* and RORg counter inactive.
CCOc1ncccc1C(=O)N1CCN(S(=O)(=O)c2ccccc2)CC1 was read as PG9 binder 0, NR1D1 modulator -4, MIN6 prolif -2, UCH37 inh 0, Rce1 inh inactive and CR mimetic SO 87.

Screening data: PubChem BioAssay, several laboratories
